Compound activity (PubChem BioAssay)
proKLK7 act = activators of human kallikrein-7 zymogen | P49862 | purified proKLK7, EDANS-DABCYL substrate fluorescence; 100% is mature enzyme control, 0% vehicle | activation, % at 7 µM | 370,000 compounds, 0.9% hits | AID 652039;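 active = activation above the mean of all tested compounds plus 3 SD, computed per campaign excluding outliers beyond control limits, cut at about 13% in these data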
NRP1-CendR mod = modulators of CendR peptide binding to human neuropilin-1 | inhibition, % at 25 µM | FAM-RPARPAR peptide binding to NRP-1, fluorescence polarization | O14786 | 360,000 compounds, 0.85% hits;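 active = inhibition or corrected inhibition above about 18%, plus a signal ratio from 0.5 to 1.5, limit read from the data, passing the limit was not always enough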
Target sequence (O14786 whole entry, looked up): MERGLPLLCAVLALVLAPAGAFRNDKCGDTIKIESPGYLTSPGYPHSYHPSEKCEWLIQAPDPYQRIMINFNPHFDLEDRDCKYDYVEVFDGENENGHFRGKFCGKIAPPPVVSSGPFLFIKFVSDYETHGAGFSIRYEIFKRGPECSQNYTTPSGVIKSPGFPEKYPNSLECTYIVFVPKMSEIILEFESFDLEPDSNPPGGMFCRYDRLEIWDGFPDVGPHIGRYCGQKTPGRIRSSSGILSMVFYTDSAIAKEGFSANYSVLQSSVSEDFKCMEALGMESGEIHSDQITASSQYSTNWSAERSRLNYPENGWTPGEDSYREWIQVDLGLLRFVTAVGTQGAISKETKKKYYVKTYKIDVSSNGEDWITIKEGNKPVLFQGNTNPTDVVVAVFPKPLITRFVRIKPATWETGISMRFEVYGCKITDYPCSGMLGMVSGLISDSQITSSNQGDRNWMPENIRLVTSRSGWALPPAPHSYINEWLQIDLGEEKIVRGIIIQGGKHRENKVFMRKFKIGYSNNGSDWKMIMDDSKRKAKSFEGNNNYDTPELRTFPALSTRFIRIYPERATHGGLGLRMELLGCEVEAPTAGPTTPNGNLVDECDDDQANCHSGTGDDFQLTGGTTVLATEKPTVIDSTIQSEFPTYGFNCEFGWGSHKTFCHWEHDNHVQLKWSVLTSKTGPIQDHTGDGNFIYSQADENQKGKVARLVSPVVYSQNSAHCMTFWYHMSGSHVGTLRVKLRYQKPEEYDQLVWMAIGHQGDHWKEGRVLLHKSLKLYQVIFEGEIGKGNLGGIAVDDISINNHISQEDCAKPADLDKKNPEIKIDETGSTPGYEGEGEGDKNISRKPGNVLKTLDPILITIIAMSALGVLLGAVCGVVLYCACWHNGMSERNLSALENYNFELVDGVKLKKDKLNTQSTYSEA
DDE Tn7 FP inh = disrupts Tn7 cyclic peptide binding to fibrin D-Dimer-E complex | FP displacement of FITC-Tn7 peptide from fibrin DD(E); 0% = median of compound wells per plate | inhibition, % at 8.3 µM | 370,000 compounds, 0.13% hits;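 active = inhibition above the mean of compounds falling within the control limits plus 3 SD of them, cut at about 14% in these data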
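System: human fibrin DD(E); quantity: Fibrin-DD(E) at 2 µM final; also added: fluorescent Tn7 probe at 0.1 µM; compound dosing: single nominal test concentration of 8.3 µM per compound; schedule: 10 min preincubation, 3 h with tracer, room temperature; detection: fluorescence polarization of the labelled Tn7 tracer; repeats: one replicate per compound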
Tn6 DDE FP = disrupts Tn6 cyclic peptide binding to fibrin D-Dimer-E complex; inhibition, % at 8.3 µM; AID 720509; 370,000 compounds, 0.21% hits; Fibrin DD(E) TRITC-Tn6 fluorescence polarization displacement; P02675;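 active = inhibition above a per-campaign cutoff: mean of compounds within control limits plus 3 SD, cut at about 15% in these data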
PLC-gamma1 inh = PLC-gamma1 (human) inhibition, primary screen; P19174; 370,000 compounds, 0.84% hits; purified PLC-gamma1, fluorogenic substrate, fluorescence; inhibition, % at 12.2 µM; in the data active = inhibition above about 9.5%
PLCb3 inh = PLC-beta3 (human) inhibition, primary screen | AID 720704 | inhibition, % at 12.2 µM | 370,000 compounds, 0.18% hits | Q01970 | Purified PLC-beta3, fluorogenic substrate, fluorescence; in the data active = inhibition above about 11%
Hits are given with their value; – = inactive; · = no result given; ! = not confirmed by another sample. Sampled rows, rich in hits. Any-hit rate of the full collection: about 3%.

SMILES	proKLK7 act	NRP1-CendR mod	DDE Tn7 FP inh	Tn6 DDE FP	PLC-gamma1 inh	PLCb3 inh
Cc1ccc(CN2CCN(Cc3c(C)nn(C(C)C)c3C)CC2CCO)o1 (stereo unspecified)	–	18	–	–	–	–
CCOc1ccc(-n2c(COc3ccc(C)cc3)nnc2SCC(=O)Nc2ccc(F)c(F)c2)cc1	–	·	–	–	–	–
COc1cc(C(=O)O/N=C(\N)Cc2ccc([N+](=O)[O-])cc2)cc(OC)c1OC	–	–	–	–	–	–
Cc1nc(SCC(=O)NCC2CCCO2)c2c(C)c(C)sc2n1 (stereo unspecified)	–	–	–	–	–	–
Nc1cc2nsnc2cc1Br	–	40	–	–	–	–
Cc1cc(C)nc(SCCN(C)C)n1	–	–	–	–	–	–
CCCOc1ccc(N2C(=O)CC(N3CCN(C(=O)c4ccco4)CC3)C2=O)cc1 (stereo unspecified)	–	–	–	17	–	–
CC(=O)OC[C@@H]1CN(Cc2cccc(C(F)(F)F)c2)C[C@H](n2cnc3c(NCc4ccco4)ncnc32)O1	–	40.3	–	–	–	–
O=C(CC1C(=O)NCCN1C(=O)Nc1ccc(F)cc1F)Nc1cc(Cl)ccc1Cl (stereo unspecified)	–	–	–	–	–	–
Cc1c(NS(=O)(=O)c2ccc([N+](=O)[O-])cc2)c(=O)n(-c2ccccc2)n1C	–	–	–	–	–	–
COc1ccc(S(=O)(=O)N2CCCN(CC(=O)Nc3ccc(NC(C)=O)cc3)CC2)cc1	–	39	–	–	–	–
CN(c1c2c(nc3ncnn13)CCCC2)C1CCCCC1	–	·	–	–	–	–
COc1ccc(NC(=O)C2CCN(S(=O)(=O)c3ccc4c(c3)NC(=O)C(C)S4)CC2)cc1 (stereo unspecified)	–	–	–	–	–	–
Cc1c(N=C2C=CC(=O)c3ccccc32)c(=O)n(-c2ccccc2)n1C	–	38	–	–	–	–
CCc1nc(OCC(=O)c2ccccc2)c(C#N)c2c1COC(C)(C)C2	–	19	–	–	–	–
CCOC(=O)[C@]12CCCCC/C=C\1N(Cc1ccc(OC)cc1)C(=O)[C@H]2CC(=O)NCCc1ccccc1OC	–	·	–	–	–	–
CCn1c(=S)sc2c(=O)n(CC(=O)NCCCc3ccccc3)c(C)nc21	–	26	–	–	–	–
CCOC(=O)C(NC(=O)CC(C)C)(Nc1sc(C)c(CC)c1C#N)C(F)(F)F (stereo unspecified)	–	24	–	–	–	–
CCOC(=O)[C@]12CCCC=C1N(CCCOC)C(=O)[C@@H]2CC(=O)NCc1cccs1	–	·	–	–	–	–
Cc1nc2ccccc2n1CCC(=O)O	–	33.0	–	–	–	–
COCCN=C1Sc2ccccc2[C@@H]2C[C@H]3[C@H](CON3C)CN12	–	·	–	–	–	–
Cc1cc(SCC(=O)c2ccccc2)nc(C)n1	–	26	–	–	–	–
COc1ccc(NC(=O)c2oc3ccccc3c2NC(=O)C2CC2)cc1OC	–	29.8	–	–	–	–
COC(=O)c1cc2c(n1S(=O)(=O)c1ccc(C)cc1)C(=O)C(=O)c1[nH]cc(C(=O)OCc3ccccc3)c1-2	·	27	·	·	·	·
COc1ccc(S(=O)(=O)N2CCCC(C(=O)N3CCOCC3)C2)cc1C (stereo unspecified)	–	34	–	–	–	–
SMILES	proKLK7 act	NRP1-CendR mod	DDE Tn7 FP inh	Tn6 DDE FP	PLC-gamma1 inh	PLCb3 inh
Oc1ccc(Oc2ccccc2F)c2cccnc12	·	·	–	–	–	–
Fc1ccc(-c2n[nH]c(=S)n2N=Cc2ccc(OCc3ccccc3)cc2)cc1	–	·	–	–	–	–
COC(=O)C1CN(Cc2ccc(OC)cc2)CCS(=O)(=O)N1Cc1cn(Cc2ccc(OC)cc2)nn1 (stereo unspecified)	–	·	–	–	–	–
Cc1cc(NC(=O)COC(=O)c2cc(S(=O)(=O)N(C)C)ccc2Cl)no1	–	29	–	–	–	–
O=C(Nc1cccc(Cl)c1)OCCN1CCCC12CCC(c1ccccc1)CC2 (stereo unspecified)	·	·	–	–	–	–
Nc1c(C(=O)NCC(O)c2ccccc2)cnn1-c1ccccc1 (stereo unspecified)	–	·	–	–	–	–
c1ccc(-c2ccc3sccc3n2)cc1	–	27	–	–	–	–
Nc1c(S(=O)(=O)O)cc(NC(=O)c2ccccc2)c2c1C(=O)c1ccccc1C2=O	·	26.7	·	·	·	·
CN1CCN(c2ncnc3c2[nH]c2ccc(F)cc23)CC1	20	–	–	–	–	–
CCNS(=O)(=O)c1ccc(CCC(=O)O)cc1	–	26	–	–	–	–
COc1ccc(Cn2c(C3CC3)nc3ccc(NC(=O)c4cccnc4)cc3c2=O)cc1	·	32	·	·	·	·
CC(C)C(C#CC1CC1)N(Cc1ccc2c(c1)OCO2)C(N)=NC(=O)/C=C/c1ccccc1 (stereo unspecified)	–	·	–	–	–	–
CCc1ccc(-c2cc(C)no2)cc1S(=O)(=O)Nc1ccccn1	–	–	–	–	–	–
C[C@@H](Oc1ccccc1)c1nnn(Cc2ccccc2)c1-c1c([C@@H](C)Oc2ccccc2)nnn1Cc1ccccc1	–	·	–	–	16	–
Cc1cc2cc(CNC(=O)c3cccc([N+](=O)[O-])c3)ccc2[nH]1	–	–	–	–	–	–
CCN(Cc1ccccc1)C(=O)C1C2C=CC3(CN(Cc4ccccc4)C(=O)C13)O2 (stereo unspecified)	–	·	–	–	–	–
Nc1nnc(SCc2ccc(Cl)cc2)s1	–	25.8	–	–	–	–
C/C(=N\NC(=O)c1cc([N+](=O)[O-])cc([N+](=O)[O-])c1)c1ccco1	–	25	–	–	–	–
COc1cccc(NC(=O)CN2CCN(c3ccc(F)cc3)CC2)c1	–	–	–	–	–	–
CCSc1nc2ccccc2n1Cc1ccccc1F	–	–	–	–	–	–
CCN(CC)CC(=O)Nc1ccc(-c2nc3cc(NC(=O)CN(CC)CC)ccc3o2)cc1	–	17.4	–	–	–	–
CN(C)C(CNC(=O)c1ccccc1C(F)(F)F)c1ccco1 (stereo unspecified)	–	–	–	–	–	–
Cc1onc(-c2ccccc2Cl)c1C(=O)N1CCOC12CCN(c1cccc(F)n1)CC2	–	18	–	–	–	–
CCC(COC)NCc1cn(-c2ccc(F)cc2F)nc1-c1ccccc1C (stereo unspecified)	–	26	–	–	–	–
Cc1nn(-c2ccccc2)c2sc(C(=O)NC3CCCC3)cc12	–	·	–	–	–	–
C#CCN1CC(N2CCN(CCO)CC2)CS1(=O)=O (stereo unspecified)	–	·	–	–	–	–
CCOCCCNC(=S)N(Cc1ccccc1)Cc1nc2ccccc2c(=O)[nH]1	–	–	–	–	–	–
COc1ccc(-c2oc3ccc(-c4ccc5c(c4)OCO5)cc3c2-c2ccc(OC)nc2)cc1	–	27	–	–	–	–
